Experimental data of several laboratories.
Lines come from different studies, so protocols differ.
Target: Vascular endothelial growth factor receptor 1 (FLT1, Homo sapiens, UniProt P17948)

| Structure (SMILES) | assay | setting | endpoint | value |
| --- | --- | --- | --- | --- |
| Nc1ncc(-c2nc(N3CCOCC3)nc(N3CCOCC3)n2)c(C(F)F)n1 | cell-free assay, competition with immobilised ligand | 10 µM | remaining binding | 91% |
| Cc1ncc(C)n2nc(/C=C/c3nc(N4CCCC4)cc(N4CCOCC4)n3)nc12 | enzyme activity, inhibitor | 10 µM | inhibition | -6% |
| C#Cc1n[nH]c2c(-c3cn([C@@H](C)c4ccccc4)c(=O)[nH]c3=O)cc(F)cc12 | enzyme activity, inhibitor | 0.1 µM | inhibition | 1.9% |
| Cn1cc(-c2cccc(N3CCc4c(sc5c4CC(C)(C)C5)C3=O)c2CO)cc(Nc2ccncn2)c1=O | enzyme activity, inhibitor | 1 µM | inhibition | 2% |
| Cn1cncc1[C@](O)(COc1ccc(C#N)cc1-c1ccc(OC(F)(F)F)cc1)c1ccc(C#N)cc1 | cell-free assay, competition with immobilised ligand | 1 µM | remaining binding | 98% |
| C#Cc1n[nH]c2c(-c3cn([C@@H](C)c4ccccn4)c(=O)[nH]c3=O)cc(F)cc12 | enzyme activity, inhibitor | 0.1 µM | inhibition | 2% |
| CC(C)(C)c1cc(C=C(C#N)C#N)cc(Br)c1O | enzyme activity, inhibitor | 0.5 µM | remaining activity | 92.5% |
| Cn1cc(-c2cc(F)cc(N3CCn4c(cc5c4CCCC5)C3=O)c2CO)cc(Nc2ccc(N3CCN(C4COC4)CC3)cn2)c1=O | enzyme activity, inhibitor | 0.1 µM | inhibition | 5% |
| COCc1c(-c2cc3cc(C)cc(OC)c3s2)c2c(N)ncnn2c1CN1CCNC(=O)C1 | cell-free assay, competition with immobilised ligand | 1 µM | inhibition | 91.7% |
| O=c1[nH]c2ccccc2n1C1CCN(Cc2ccc(-c3[nH]c4cc5ncnc5cc4nc3-c3ccccc3)cc2)CC1 | cell-free assay | 0.5 µM | remaining signal | 92.2% |
| COc1ncccc1-c1cnn2ccc(N3CCN(C(=O)OC(C)C)CC3)nc12 | binding, competition with immobilised ligand | 1 µM | remaining binding | 100% |
| O=C(Nc1cccnn1)N1CCN([C@@H]2CCOc3cc(C(F)(F)F)ccc32)CC1 | enzyme activity, inhibitor | 20 µM | inhibition | 2% |
